# From PubChem BioAssay
# Ins promoter up: MIN6 insulin promoter up-regulation; MIN6 insulin promoter-GFP reporter, high-content imaging; active compounds read high; z-score at 5 µM; 0.3% of 190,000 active; AID 1625;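 active = z-score above 3 at 5 µM with at least 500 cells counted in the well; inconclusive = wells under 500 cells, flagged as cytotoxic or low count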
# Autophagy HCS: autophagy modulation, high-content screen; MEF GFP-LC3 puncta imaging; test concentration mostly 10 µM; calls only at 10 µM (by protocol); 0.98% of 190,000 active; AID 463193;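 active = percentage of spot-positive cells more than 3 SD above its plate mean, without a fluorescence outlier flag or 80% toxicity; inconclusive = no clear call, values can overlap the other calls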;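 note: spot-positive cell cutoff set from DMSO-treated cells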
# HSV augment: HSV replication enhancement | 0.005% of 220,000 active | AID 1956 | maximum fold increase | HSV replication augmentation in cells, fold increase; in the data active = maximum fold increase above about 1.5; inconclusive = no clear call, values can overlap the other calls; tested in PC3 cells
# Furin inh: human furin inhibition; purified furin, fluorogenic substrate cleavage; inhibition, % at 20 µM or 30 µM; 0.061% of 220,000 active; AID 463115; in the data active = inhibition above about 25%
# Target sequence (P09958 108-714 limits assumed): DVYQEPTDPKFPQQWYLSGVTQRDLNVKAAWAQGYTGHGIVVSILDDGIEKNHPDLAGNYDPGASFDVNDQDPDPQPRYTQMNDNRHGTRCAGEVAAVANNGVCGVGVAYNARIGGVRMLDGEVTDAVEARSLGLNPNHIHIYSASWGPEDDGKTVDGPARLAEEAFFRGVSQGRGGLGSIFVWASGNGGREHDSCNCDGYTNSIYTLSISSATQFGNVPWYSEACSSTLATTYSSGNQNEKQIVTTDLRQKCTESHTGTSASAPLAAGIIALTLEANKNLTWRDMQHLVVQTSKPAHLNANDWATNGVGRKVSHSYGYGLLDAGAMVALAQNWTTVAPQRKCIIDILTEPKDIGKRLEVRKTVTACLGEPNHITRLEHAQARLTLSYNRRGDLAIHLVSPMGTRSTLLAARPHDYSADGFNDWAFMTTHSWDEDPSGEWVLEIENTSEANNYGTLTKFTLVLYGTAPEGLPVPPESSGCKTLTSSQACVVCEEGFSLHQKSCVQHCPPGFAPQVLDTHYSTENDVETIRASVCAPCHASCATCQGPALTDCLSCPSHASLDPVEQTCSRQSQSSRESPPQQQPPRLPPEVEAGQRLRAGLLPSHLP
# bCat nuc transl: beta-catenin nuclear translocation modulation; AID 1665; HeLa beta-catenin nuclear translocation, immunofluorescence imaging; 0.3% of 190,000 active; nuclear translocation activity, % at 5 µM;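 active = nuclear translocation activity above 50% at 5 µM, with a well cell count of 50 or more; inconclusive = wells under 50 cells across six images, flagged as toxic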;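 note: per-cell ratio of nuclear to cytoplasmic median beta-catenin stain intensity; plate controls were DMSO negative control for no effect and GSK-3 inhibitor IX positive control for full effect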
#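 test system = HeLa cells, endogenous beta-catenin | dosing = single 5 µM dose plus 0.02–20 µM confirmation series | times = compound treatment 24 h, 37°C, 5% CO2 | technique = beta-catenin immunofluorescence imaging with DAPI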
# MT stabilize HCS: microtubule stabilization, imaging screen | 0.83% of 200,000 active | HeLa tubulin immunostaining HCS, 24 h; share of cells brighter than vehicle mean+2SD | % tubulin-high responders, % at 10 µM;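 active = plate Z-score above 3 for both tubulin-high and condensed-nucleus cell shares, with cell loss under 80%, at 10 µM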;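 note: anti alpha tubulin signal scored within the nucleus-defined area of each cell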
# An asterisk follows results filed as active; i = inactive; ? = inconclusive; / = no result shown; + = active, no number. Rows were chosen to be rich in hits. Some 1.9% of all compounds tested hit in one or more screens of this group.
SMILES,Ins promoter up,Autophagy HCS,HSV augment,Furin inh,bCat nuc transl,MT stabilize HCS
NC(N)=Nc1nc2ccccc2o1,0.39,/,i,-10,0,/
COC(=O)CCC(=O)NC(=S)Nc1sc(C)c(C)c1C(N)=O,-0.89,i,i,-3,1,21*
CS(=O)(=O)c1nc(-c2ccc(Br)cc2)cc(-c2ccccc2)c1C#N,/,+,i,-9,/,44
CCN1/C(=C/c2ccc3cc(C)ccc3[n+]2C)Sc2ccc3sccc3c21,?,+,/,-6,/,77*
CCOC(=O)C1(Cc2cccc(OC)c2)CCN(Cc2cccc3c2OCO3)CC1,-0.66,i,i,-7,-2,4
CCOc1cc(N2CCOCC2)c(OCC)cc1NC(C)C(=O)N1CCC(C)CC1 (centres undefined),0.04,i,i,-10,0,9
CCOC(=O)c1c(C)[nH]c(C(=O)OCC(=O)Nc2cc(Cl)ccc2OC)c1C,-2.3,i,i,-23,2,13
CC(=O)c1c(C)[nH]c(C(=O)N2CCN(c3cc(Cl)ccc3C)CC2)c1C,1.5,i,i,-19,/,53*
CN1C(=O)/C(=C/c2ccccc2Cl)Sc2ccc(C(=O)NCc3cccnc3)cc21,-0.09,i,i,-29,/,2
Cn1cc(/C=C2\SC(=S)N(NC(=O)c3cccc(Cl)c3)C2=O)c2ccccc21,7.3*,/,?,-17,-1,/
Cc1ccc(C(=O)N/C(=C\c2ccc(-c3cc(Cl)ccc3Cl)o2)C(=O)NCc2cccnc2)cc1,/,i,/,-1,-4,2
COc1ccc(NC(=O)c2cc(SC)ccc2Cl)cc1,0.27,i,i,-20,1,6
C/C(=N\S(=O)(=O)c1ccc(C)cc1)N1CCN(S(=O)(=O)c2ccccc2)C1,3.5*,i,/,-24,0,7
COC(=O)c1cn(C(=O)c2ccccc2Cl)c2ccccc12,0.1,i,i,-14,11,18*
Cc1ccsc1/C=N\NC(=O)c1n[nH]c2c1CCC2,-0.07,i,i,1,27,25*
O=C(N/N=C/C(Br)=C/c1ccccc1)c1ccncc1,0.53,/,i,4,-4,/
Cc1cccc(N2CCN(Cc3cn(C)nc3-c3ccccc3F)CC2)n1,0.4,i,i,-19,103*,34*
CC1S/C(=N\N=C\c2cccc([N+](=O)[O-])c2)N(C(C)(C)C)C1=O (centres undefined),-0.49,/,i,-8,1,/
O=c1cc2oc3cc(O)c(O)cc3c(-c3ccccc3O)c-2cc1O,15*,/,?,2,10,/
COc1cccc(C2CC(c3c(F)cccc3Cl)n3nc(N)nc3N2)c1 (centres undefined),-0.34,+,i,-22,2,3
Cc1ccc(-c2csc(NC(=O)CSc3nc4ccccc4c(=O)n3CCCN(C)C)n2)cc1,0.81,+,i,-22,1,6
Cn1c(CNC(=O)c2ccc(F)cc2)nc2ccccc21,0.37,i,i,-23,-1,2
CC(C)NS(=O)(=O)c1ccc(OCC(=O)NC(C)c2ccccc2)cc1 (centres undefined),-0.16,i,i,-19,0,2
Cc1ccccc1CC1S/C(=N/N=C/c2ccco2)NC1=O (centres undefined),/,/,i,-8,2,/
Cc1sc2nc(C)n(/N=C/c3ccc(O)cc3O)c(=O)c2c1C,0.11,i,i,3,-4,2
SMILES,Ins promoter up,Autophagy HCS,HSV augment,Furin inh,bCat nuc transl,MT stabilize HCS
O=C(c1cnn2c(C(F)(F)F)cc(-c3ccc4c(c3)OCO4)nc12)N1CCCCC1,1.1,i,i,-12,0,5
COC(=O)[C@H]1[C@@H](C)N(Cc2ccccc2)C(=O)N[C@H]1c1ccccc1,/,/,i,/,/,/
O=C(NCc1ccccc1Cl)C(=O)NCC(c1ccco1)N1CCOCC1 (centres undefined),-0.11,i,i,-14,0,2
COc1cccc(C2=CC(c3cccc(OC)c3OC)n3nnnc3N2)c1 (centres undefined),0.39,i,i,-12,0,23*
Cn1cc(C(=O)Nc2ccc(Cl)cc2)c(C(F)(F)F)n1,-0.15,+,i,-23,0,2
COc1ccc(OC)c(N=c2oc3cc(O)ccc3cc2C(N)=O)c1,0.12,i,i,-61,0,5
Cc1ccc(C)c(OCC(=O)Nc2nc3ccc([N+](=O)[O-])cc3s2)c1C,-0.19,i,i,-11,0,1
COc1ccc(CCn2c(-n3nc(C)cc3C)nc3c2c(=O)[nH]c(=O)n3C)cc1,/,+,i,-8,/,27
COc1ccc(-c2nn(-c3ccccc3)cc2C(=O)N2c3ccc(C)cc3C3CN(C)CCC32)cc1 (centres undefined),-1.2,+,i,-16,1,3
Cc1ccc(-n2c(C)nc3oc4ccccc4c(=O)c3c2=O)cc1,3.9*,i,i,-17,2,2
COc1ccc(-n2c(C)cc(C(=O)CN3C(=O)C(=O)N(Cc4ccccc4)C3=O)c2C)cc1,-1.1,i,i,-30,6,13*
CC(=O)c1c(COC(=O)c2cccc(C)c2)nc2ccccc2[n+]1[O-],-0.09,/,i,-6,0,/
O=C(O)c1ccccc1N/N=C/c1c(Sc2nnnn2-c2ccccc2)nc2ccccn2c1=O,/,/,?,4,1,/
CCC1CN(C(=O)Nc2ccc(C)cc2)c2cc(C)ccc2O1 (centres undefined),/,+,i,-24,0,2
CCc1ccc2nc(NC(=O)c3cc(C)on3)sc2c1,0.19,i,i,-6,36,38*
Cc1cc(C)nc(SCSc2nc(C)cc(C)n2)n1,4.5*,i,i,-14,-1,3
CCC(C)CCCCCCCCCCC(=O)O (centres undefined),/,/,i,/,/,/
CCOC(=O)c1c(C)c(C(=O)Nc2cc(OC)ccc2OC)c(C)n1CC,-1.9,i,i,-21,3,25*
Cc1cc(=O)oc2cc(OCC(=O)N3CC(C)OC(C)C3)ccc12 (centres undefined),-0.73,i,i,-25,-5,2
O=C1/C(=C/c2cccnc2)CCc2c1[nH]c1ccccc21,0.08,i,i,-9,0,4
COc1cccc(N2CCN(C(=O)c3[nH]c(C)c(C(C)=O)c3C)CC2)c1,-0.09,i,i,-25,60*,29
Cc1nn(-c2ccccc2)c2c1C1(C(=O)Nc3ccccc31)N1C(=N2)Sc2ccccc21 (centres undefined),0.27,+,i,-25,-7,3
CCc1ccc(/C=N/NC(=O)c2cc(-c3ccncc3)nc3ccccc23)s1,0.45,i,i,-19,66*,9
Cc1ccc(NC(=O)Cn2nc(C)c(S(=O)(=O)N(C)C)c2C)cc1,-0.3,i,i,-24,-2,4
Cc1cc(C)c2nc(/N=C(\N)NC(=O)c3ccccc3)nc(C)c2c1,-0.37,/,i,-28,2,/
COc1ccc(C2=NOC(C(=O)NCc3ccc(F)cc3)C2)cc1OC (centres undefined),1.6,i,/,24,56*,14*
